Experimental data collected from several papers.
Each line is one published result; the experiments were not run side by side.
Tumor necrosis factor receptor superfamily member 9: Tumor necrosis factor receptor superfamily member 9 (Homo sapiens, UniProt Q07011)

| SMILES | target | observed | mode | method | notes | measurement | value |
| --- | --- | --- | --- | --- | --- | --- | --- |
| c1cncc(-c2cccc(Nc3nccc(NC4CCCCC4)n3)c2)c1 | Macrophage colony-stimulating factor 1 receptor (CSF1R, Homo sapiens, UniProt P07333) | binding |  | competition with immobilised ligand |  | Kd | 590 nM |
| Cc1cc2nc3c(=O)[nH]c(=O)nc-3n(C[C@H](O)[C@H](O)[C@H](O)COP(=O)(O)OP(=O)(O)OC[C@H]3O[C@@H](n4cnc5c(N)ncnc54)[C@H](O)[C@@H]3O)c2cc1C | Heterogeneous nuclear ribonucleoprotein H3 (Homo sapiens, UniProt P31942) | binding |  |  | lysate | Kd | 19 nM |
| CC(C)C[C@H](NC(=O)[C@H](Cc1ccccc1)NC(=O)[C@H](Cc1ccc(O)cc1)NC(=O)CNC(=O)[C@H](CCCNC(=N)N)NC(=O)[C@H](CO)NC(=O)[C@H](CCC(N)=O)NC(=O)[C@H](CO)NC(=O)[C@H](C)NC(=O)[C@H](Cc1ccccc1)NC(=O)[C@@H]1CCCN1C(=O)[C@H](CO)NC(=O)[C@H](CCC(N)=O)NC(=O)[C@H](Cc1ccccc1)NC(=O)[C@H](CCC(=O)O)NC(=O)[C@H](CCC(=O)O)NC(=O)[C@H](CC(=O)O)NC(=O)[C@@H](NC(=O)[C@H](CCCNC(=N)N)NC(=O)[C@@H](N)Cc1ccccc1)C(C)C)C(=O)N[C@@H](Cc1ccccc1)C(=O)N[C@@H](CCCNC(=N)N)C(=O)N1CCC[C@H]1C(=O)N[C@@H](CCCNC(=N)N)C(=O)N[C@@H](CC(N)=O)C(N)=O | Neuromedin-U receptor 2 (NMUR2, Homo sapiens, UniProt Q9GZQ4) | inositol phosphate | agonist | TR-FRET |  | EC50 | 0.17 nM |
| CCCC[C@@H]1NC(=O)[C@H](Cc2ccc(O)cc2)NC(=O)[C@@H]2CCCN2C(=O)[C@H](CC(=O)O)NC(=O)[C@H](C)NC(=O)[C@H](Cc2ccccc2)NC(=O)[C@@H]2CSCCC(=O)N3CN(CN(C3)C(=O)CCSC[C@@H](C(=O)N[C@@H](CNC(=O)CCc3cn(CCOCCOCCOCCOCCOCCOCCOCCOCCOCCOCCOCCOCCC(=O)NCCC(=O)N(C)CC(=O)N(C)CC(=O)N(C)CC(=O)N(C)CC(=O)N(C)CC(=O)N(C)CC(=O)N(C)CC(=O)N(C)CC(=O)N(C)CC(=O)N(C)CC(=O)NCCCC[C@@H]4NC(=O)[C@H](Cc5cccc6ccccc56)NC(=O)[C@@H]5CCCN5C(=O)[C@@H](NC(C)=O)CSCCC(=O)N5CN6CN(C5)C(=O)CCSC[C@H](NC4=O)C(=O)N[C@@H](CCSC)C(=O)N[C@@H](CCCCNC(=N)N)C(=O)N[C@@H](CC(=O)O)C(=O)N[C@@H](Cc4c[nH]c5ccccc45)C(=O)N[C@@H](CO)C(=O)N[C@@H]([C@@H](C)O)C(=O)N4CCC[C@H]4C(=O)N4C[C@H](O)C[C@H]4C(=O)N[C@@H](Cc4c[nH]c5ccccc45)C(=O)N[C@H](C(N)=O)CSCCC6=O)nn3)C(N)=O)NC1=O)C(=O)CCSC[C@H](NC(C)=O)C(=O)N[C@@H](CC(C)(C)C)C(=O)N1CCC[C@H]1C(=O)N[C@@H](CCC(=O)O)C(=O)N[C@H](C)C(=O)N1CCC[C@H]1C(=O)N[C@@H](Cc1ccc(O)cc1)C(=O)N2 | Tumor necrosis factor receptor superfamily member 9 | binding |  | SPR |  | Kd | 5.1 nM |
| Cc1cnc(-c2ccc(-c3ccc(NC(=O)Nc4c(F)cc(F)cc4F)cc3F)c3c2C(=O)NC3)[nH]1 | Serine/threonine-protein kinase 4 (STK4, Homo sapiens, UniProt Q13043) | binding |  | competition with immobilised ligand |  | Kd | 1.3 nM |
| CCCC[C@@H]1NC(=O)[C@H](Cc2ccc(O)cc2)NC(=O)[C@@H]2CCCN2C(=O)[C@H](CC(=O)O)NC(=O)[C@H](C)NC(=O)[C@H](Cc2ccccc2)NC(=O)[C@@H]2CSCCC(=O)N3CN(CN(C3)C(=O)CCSC[C@@H](C(=O)N[C@@H](C)C(N)=O)NC1=O)C(=O)CCSC[C@H](NC(C)=O)C(=O)N[C@@H](CC(C)(C)C)C(=O)N1CCC[C@H]1C(=O)N[C@@H](CCC(=O)O)C(=O)N[C@H](CCCCNC(=O)CCc1cn(CCOCCOCCOCCOCCOCCC(=O)N[C@H]3CSCCC(=O)N4CN5CN(C4)C(=O)CCSC[C@H](NC(=O)[C@@H](CC(=O)O)NC(=O)[C@H](Cc4cccc6ccccc46)NC(=O)[C@@H]4CCCN4C3=O)C(=O)N[C@@H](CCSC)C(=O)N[C@@H](CCCCNC(=N)N)C(=O)N[C@@H](CC(=O)O)C(=O)N[C@@H](Cc3c[nH]c4ccccc34)C(=O)N[C@@H](CO)C(=O)N[C@@H]([C@@H](C)O)C(=O)N3CCC[C@H]3C(=O)N3C[C@H](O)C[C@H]3C(=O)N[C@@H](Cc3c[nH]c4ccccc34)C(=O)N[C@H](C(N)=O)CSCCC5=O)nn1)C(=O)N1CCC[C@H]1C(=O)N[C@@H](Cc1ccc(O)cc1)C(=O)N2 | Tumor necrosis factor receptor superfamily member 9 | binding |  | SPR |  | Kd | 3.4 nM |
| COc1ccc(OC(=O)N(CC(=O)O)Cc2ccc(OCCc3nc(-c4ccccc4)oc3C)cc2)cc1 | Peroxisome proliferator-activated receptor alpha (PPARA, Homo sapiens, UniProt Q07869) | reporter gene | agonist | luciferase |  | EC50 | 6500 nM |
| Nc1nc2c(ncn2[C@@H]2O[C@H](COP(=O)(O)OP(=O)(O)OP(=O)(O)OC[C@H]3O[C@@H](n4cnc5c(=O)[nH]c(N)nc54)[C@H](O)[C@@H]3O)[C@@H](O)[C@H]2O)c(=O)[nH]1 | Gem-associated protein 5 (Homo sapiens, UniProt Q8TEQ6) | binding |  | ITC |  | Kd | 140000 nM |
